We go through two compounds from article PMC9796681 (British Journal of Clinical Pharmacology, 2022).

The conditions of data set [1]: cited from earlier work.
Data set [2] can be described thus: Population pharmacokinetic analysis. The format is in vivo, human. The method, boiled down:
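Healthy young subjects: single 80 mg dose, fasting, sampled predose to 102 h. Gout patients: 40-160 mg/day at steady state (≥7 days after dose change), up to four samples at 1–24 h post-dose. Plasma assayed by HPLC-fluorescence, LLQ 0.005 µg mL-1. Two-compartment model, first-order elimination; power covariate model normalised to median; shared random effect on availability (FVAR); food tested on ka and F.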

For data set [3] the following is noted: two-compartment model; gouty; cited from earlier work.
The conditions of data set [4]: one-compartment model; cited from earlier work.
The mark [5] stands for this setting: single dose 80 mg, healthy subjects.

SMILES strings stand for the structures. Several values for one entry are separate records, joined by “and”; a condition that tells them apart may be missing. Equal entries are not always repeated. Entries after “also recorded” stand apart in the source; their conditions may differ. Where two headings read alike, the source gives them in different places.

With `Cc1nc(-c2ccc(OCC(C)C)c(C#N)c2)sc1C(=O)O[C@@H]1O[C@H](C(=O)O)[C@@H](O)[C@H](O)[C@H]1O` [Febuxostat glucuronide], the “proportion of the febuxostat dose as glucuronide, excreted by the kidneys” value in data set [1] (published data) is recorded as “about 40%”.

A word on the Vd/F: it is the volume of distribution divided by bioavailability. For the compound `Cc1nc(-c2ccc(OCC(C)C)c(C#N)c2)sc1C(=O)O` [febuxostat], in data set [2] (final model), the “BSV-CL/F, between-subject variability (coefficient of variation)” value was 13.6% and 13.6 (37.4) %; the “BSV-FVAR, common variability on oral availability” value was 27.7 (21.2) %; the “BSV-Vc/F, between-subject variability (coefficient of variation)” value is 22% and 22.0 (35.4) %; the “BSV-Vp/F, between-subject variability (coefficient of variation)” value is 19.5% and 19.5 (58.2) %. In data set [2] (final model, body mass index, median 30.6 kg m^−2), the “Covariate BMI (ϴ 7), power exponent on Vc/F” value is given as 0.996. For the same compound, in data set [2] (final model, fed status), the “Covariate food on ka” value is recorded as −0.869 and the “Covariate food on oral availability” value is on record as −0.667. In data set [2] (final model, fed versus fasted), the “reduction of absorption rate constant ka by food” value stood at 87% and the “reduction of oral availability (relative bioavailability) by food” value amounted to 67%. Also, the “RUV-CV%, residual unexplained variability” value in data set [2] (final model, proportional residual error) is recorded as 39.9 (10.1) %. Also, in data set [2] (final two-compartment model), the “absorption rate constant ka (ϴ 5), population mean” value was 3.6 h⁻¹ and 3.62 h⁻¹; the “apparent peripheral volume of distribution Vp/F (ϴ 4), population mean” value is given as 19.4 L; the “intercompartmental clearance Q (ϴ 3), population mean” value was determined as 1.25 L/h. In data set [2] (human, plasma, oral), the Vd/F is 32.8 L. Further, in data set [3], the “Residual CV” value is 71%; the “Vc/F, final estimate” value is on record as 32.2 L; the “Vp/F, final estimate” value was 22.2 L; the “ka, absorption rate constant” value was 13 h⁻¹. In data set [4], the “ka, absorption rate constant” value is 2.52 h⁻¹. Further, in data set [1] (Child-Pugh class A and B), the “effect of mild and moderate hepatic impairment on the pharmacokinetics” value is on record as “no effect; also recorded: did not affect”. Besides, the CL/F in data set [1] (Japanese subjects who had gout or were hyperuricaemic) is 9.9 L/h. The “reduction of apparent clearance by UGT polymorphisms” value in data set [1] (UGT six and 28 variants) is recorded as 22%. Also, in data set [1] (assumed by Hirai et al), the “ka, value assumed” value was 2.18 h⁻¹. For the same compound, the “decline of plasma concentration over the dosage interval” value in data set [1] (dosage interval 24 h) is reported as “up to 100 fold”. Besides, the CL/F in data set [1] (healthy African Americans) was 10.5 L/h. The CL/F in data set [1] (healthy Chinese subjects) is recorded as 5.3 Lh^−1. Also, the “effect of food on the extent of absorption (AUC0-48)” value in data set [1] (healthy subjects, 48 h) is “negligible effect; also recorded: reduce the rate but not the extent of absorption”. In data set [1] (healthy subjects), the “cleared by phase I metabolism (oxidation)” value is recorded as ~ 35%, the “cleared by phase II metabolism (glucuronidation)” value was ~ 40%, the “febuxostat eliminated from plasma in the first 9 h post-dose” value is 81% and the “reduction in AUC0-24 with food” value is 20%. Moreover, the “reduction in C max with food” value in data set [1] (healthy subjects) is listed as 50%. In data set [1] (setting [5]), the mean initial half-life was 2 h and the mean terminal half-life is listed as 14 h.
